{"source": "ChEMBL document CHEMBL3425486", "about": "“Lathyrol diterpenes as modulators of P-glycoprotein dependent multidrug resistance: structure-activity relationship studies on Euphorbia factor L3 derivatives” (J Med Chem, 2015)", "key": {"[1]": {"system": "MCF7", "assay": "Cytotoxicity against human MCF7 cells assessed as reduction in cell viability after 48 hrs by SRB colorimetric assay", "assay_type": "functional, cell-based", "details": "MCF7, 48 h", "summary_of_the_method": "(§1)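 MCF-7 from ATCC and its stepwise ADR-selected resistant subline, grown in RPMI-1640 with 10% FBS and penicillin/streptomycin at 37 °C, 5% CO2. 1 × 10^4 cells/well exposed to graded compound concentrations for 48 h. Cells fixed with 10% TCA, stained with 0.4% SRB in 1% acetic acid, dye extracted with 10 mM Tris base, OD read at 490 nm. Taxol positive control.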"}, "[2]": {"assay": "Cytotoxicity against human MCF7/ADR cells assessed as reduction in cell viability after 48 hrs by SRB colorimetric assay", "assay_type": "functional, cell-based", "details": "NCI/ADR-RES", "summary_of_the_method": "as §1"}, "[3]": {"biological_target": "T1, ATP-dependent translocase ABCB1 (Homo sapiens, UniProt P08183)", "T1 sequence (P08183 whole entry)": "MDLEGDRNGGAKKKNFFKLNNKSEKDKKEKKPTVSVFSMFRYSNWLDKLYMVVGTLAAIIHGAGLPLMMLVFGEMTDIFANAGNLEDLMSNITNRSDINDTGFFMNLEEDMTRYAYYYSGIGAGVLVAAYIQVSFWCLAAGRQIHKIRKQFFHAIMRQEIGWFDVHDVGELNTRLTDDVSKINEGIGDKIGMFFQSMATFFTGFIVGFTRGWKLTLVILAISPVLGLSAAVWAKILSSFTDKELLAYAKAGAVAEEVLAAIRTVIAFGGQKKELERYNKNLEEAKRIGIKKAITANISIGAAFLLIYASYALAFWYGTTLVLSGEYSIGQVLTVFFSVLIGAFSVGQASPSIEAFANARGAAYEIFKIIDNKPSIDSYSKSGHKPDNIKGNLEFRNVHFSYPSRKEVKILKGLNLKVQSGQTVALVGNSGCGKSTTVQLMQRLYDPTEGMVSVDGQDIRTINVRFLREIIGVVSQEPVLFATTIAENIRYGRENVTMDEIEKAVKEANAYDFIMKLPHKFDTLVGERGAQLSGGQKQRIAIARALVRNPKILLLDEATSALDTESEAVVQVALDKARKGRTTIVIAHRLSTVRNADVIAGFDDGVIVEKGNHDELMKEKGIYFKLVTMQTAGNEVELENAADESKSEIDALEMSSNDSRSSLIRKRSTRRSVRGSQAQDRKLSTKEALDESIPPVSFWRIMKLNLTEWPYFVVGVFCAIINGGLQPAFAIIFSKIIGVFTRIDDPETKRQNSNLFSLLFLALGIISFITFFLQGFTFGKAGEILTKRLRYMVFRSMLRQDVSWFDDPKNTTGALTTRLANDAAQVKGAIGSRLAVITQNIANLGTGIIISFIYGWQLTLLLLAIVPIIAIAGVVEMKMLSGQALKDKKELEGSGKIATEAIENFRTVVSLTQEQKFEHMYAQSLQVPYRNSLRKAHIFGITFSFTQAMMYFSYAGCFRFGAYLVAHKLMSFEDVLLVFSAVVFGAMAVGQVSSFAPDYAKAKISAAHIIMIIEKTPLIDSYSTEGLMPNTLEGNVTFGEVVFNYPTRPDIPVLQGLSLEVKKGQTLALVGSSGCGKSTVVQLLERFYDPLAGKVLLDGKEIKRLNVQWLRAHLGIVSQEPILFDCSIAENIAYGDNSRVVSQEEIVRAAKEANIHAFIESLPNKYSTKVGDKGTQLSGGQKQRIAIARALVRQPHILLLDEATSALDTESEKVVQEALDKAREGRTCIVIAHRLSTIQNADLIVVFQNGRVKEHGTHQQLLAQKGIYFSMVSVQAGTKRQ", "assay": "Inhibition of P-gp in human MCF7/ADR cells assessed as reversal of multidrug resistance by measuring relative enhancement intensity for adriamycin-induced cytotoxicity at 10 uM after 48 hrs by SRB colorimetric assay", "assay_type": "cell-based", "set-up": "scale not given: the % may be the effect or the level left", "details": "nci/adr-res"}, "[4]": {"system": "NCI/ADR-RES", "assay": "Inhibition of P-gp in human MCF7/ADR cells assessed as reversal of multidrug resistance at 10 uM by measuring ratio of EC50(adriamycin)/EC50(adriamycin + compound) after 48 hrs by SRB colorimetric assay", "assay_type": "cell-based"}, "[5]": {"assay": "Lipophilicity, log P of the compound", "assay_type": "physicochemical", "details": "octanol/water"}, "[6]": {"assay": "Inhibition of P-gp in human MCF7/ADR cells assessed as reversal of multidrug resistance at 10 uM by measuring EC50 for adriamycin-induced cytotoxicity after 48 hrs by SRB colorimetric assay", "details": "nci/adr-res"}, "[7]": {"biological_target": "T1, ATP-dependent translocase ABCB1", "assay": "Inhibition of P-gp in human MCF7/ADR cells assessed as forward scatter count of cells at 20 uM pre-treated for 1 hr at 37 degC followed by incubation with Rh123 for 1 hr by flow cytometry (reference value: 142.5 No unit)", "assay_type": "cell-based", "details": "nci/adr-res"}, "[8]": {"biological_target": "T1, ATP-dependent translocase ABCB1", "assay": "Inhibition of P-gp in human MCF7/ADR cells assessed as side scatter count of cells at 20 uM pre-treated for 1 hr at 37 degC followed by incubation with Rh123 for 1 hr by flow cytometry (reference value: 100.6 No unit)", "assay_type": "cell-based", "details": "nci/adr-res"}, "[9]": {"biological_target": "T1, ATP-dependent translocase ABCB1", "assay": "Inhibition of P-gp in human MCF7/ADR cells assessed as mean fluorescence intensity of cells at 20 uM pre-treated for 1 hr at 37 degC followed by incubation with Rh123 for 1 hr by flow cytometry (reference value: 108.1 +/- 43.9 No unit)", "assay_type": "cell-based", "details": "nci/adr-res"}, "[10]": {"biological_target": "T1, ATP-dependent translocase ABCB1", "assay": "Inhibition of P-gp in human MCF7/ADR cells assessed as peak fluorescence intensity of cells at 20 uM pre-treated for 1 hr at 37 degC followed by incubation with Rh123 for 1 hr by flow cytometry (reference value: 87.3 No unit)", "assay_type": "cell-based", "details": "nci/adr-res"}, "[11]": {"biological_target": "T1, ATP-dependent translocase ABCB1", "assay": "Inhibition of P-gp in human MCF7/ADR cells assessed as forward scatter count of cells at 2 uM pre-treated for 1 hr at 37 degC followed by incubation with Rh123 for 1 hr by flow cytometry (reference value: 142.5 No unit)", "assay_type": "cell-based", "details": "nci/adr-res"}, "[12]": {"biological_target": "T1, ATP-dependent translocase ABCB1", "assay": "Inhibition of P-gp in human MCF7/ADR cells assessed as forward scatter count of cells at 10 uM pre-treated for 1 hr at 37 degC followed by incubation with Rh123 for 1 hr by flow cytometry (reference value: 142.5 No unit)", "assay_type": "cell-based", "details": "nci/adr-res"}, "[13]": {"biological_target": "T1, ATP-dependent translocase ABCB1", "assay": "Inhibition of P-gp in human MCF7/ADR cells assessed as side scatter count of cells at 2 uM pre-treated for 1 hr at 37 degC followed by incubation with Rh123 for 1 hr by flow cytometry (reference value: 100.6 No unit)", "assay_type": "cell-based", "details": "nci/adr-res"}, "[14]": {"biological_target": "T1, ATP-dependent translocase ABCB1", "assay": "Inhibition of P-gp in human MCF7/ADR cells assessed as side scatter count of cells at 10 uM pre-treated for 1 hr at 37 degC followed by incubation with Rh123 for 1 hr by flow cytometry (reference value: 100.6 No unit)", "assay_type": "cell-based", "details": "nci/adr-res"}, "[15]": {"biological_target": "T1, ATP-dependent translocase ABCB1", "assay": "Inhibition of P-gp in human MCF7/ADR cells assessed as mean fluorescence intensity of cells at 2 uM pre-treated for 1 hr at 37 degC followed by incubation with Rh123 for 1 hr by flow cytometry (reference value: 108.1 +/- 43.9 No unit)", "assay_type": "cell-based", "details": "nci/adr-res"}, "[16]": {"biological_target": "T1, ATP-dependent translocase ABCB1", "assay": "Inhibition of P-gp in human MCF7/ADR cells assessed as mean fluorescence intensity of cells at 10 uM pre-treated for 1 hr at 37 degC followed by incubation with Rh123 for 1 hr by flow cytometry (reference value: 108.1 +/- 43.9 No unit)", "assay_type": "cell-based", "details": "nci/adr-res"}, "[17]": {"biological_target": "T1, ATP-dependent translocase ABCB1", "assay": "Inhibition of P-gp in human MCF7/ADR cells assessed as peak fluorescence intensity of cells at 2 uM pre-treated for 1 hr at 37 degC followed by incubation with Rh123 for 1 hr by flow cytometry (reference value: 87.3 No unit)", "assay_type": "cell-based", "details": "nci/adr-res"}, "[18]": {"biological_target": "T1, ATP-dependent translocase ABCB1", "assay": "Inhibition of P-gp in human MCF7/ADR cells assessed as peak fluorescence intensity of cells at 10 uM pre-treated for 1 hr at 37 degC followed by incubation with Rh123 for 1 hr by flow cytometry (reference value: 87.3 No unit)", "assay_type": "cell-based", "details": "nci/adr-res"}, "[19]": {"biological_target": "T1, ATP-dependent translocase ABCB1", "assay": "Inhibition of P-gp in human MCF7/ADR cells assessed as mean fluorescence intensity of cells pre-treated for 1 hr at 37 degC followed by incubation with Rh123 for 1 hr by flow cytometry", "assay_type": "cell-based", "details": "nci/adr-res"}}, "data": [{"compound": "C=C1CC[C@H]2[C@@H]([C@@H]3O[C@]4(C[C@H](C)[C@H](OC(C)=O)[C@@H]4[C@H]1OC(C)=O)C(=O)[C@H]3C)C2(C)C", "values": [{"measurement": "IC50", "setting": "[1]", "result": 12.7, "unit": "µM"}, {"measurement": "IC50", "setting": "[2]", "result": "> 100", "unit": "µM"}, {"measurement": "Activity", "setting": "[3]", "result": 13, "unit": "%"}, {"measurement": "Ratio EC50", "setting": "[4]", "result": 10.7}, {"measurement": "logP", "setting": "[5]", "result": 3.4}, {"measurement": "EC50", "setting": "[6]", "result": 3.23, "unit": "µM"}]}, {"compound": "COc1ccc(CCN(C)CCCC(C#N)(c2ccc(OC)c(OC)c2)C(C)C)cc1OC", "note": "(stereo unspecified)", "values": [{"measurement": "Activity", "setting": "[3]", "result": 8.4, "unit": "%"}, {"measurement": "Ratio EC50", "setting": "[4]", "result": 7.1}, {"measurement": "Activity", "setting": "[7]", "result": 137.4}, {"measurement": "Activity", "setting": "[8]", "result": 92.2}, {"measurement": "Flu intensity", "setting": "[9]", "result": 170}, {"measurement": "Activity", "setting": "[10]", "result": 157.1}]}, {"compound": "C=C1CC[C@H]2[C@@H](/C=C(\\C)C(=O)[C@@]3(O)C[C@H](C)[C@H](OC(=O)CC)[C@@H]3[C@H]1OC(=O)Cc1cccc3ccccc13)C2(C)C", "values": [{"measurement": "IC50", "setting": "[1]", "result": 9.73, "unit": "µM"}, {"measurement": "IC50", "setting": "[2]", "result": 75.7, "unit": "µM"}, {"measurement": "Activity", "setting": "[3]", "result": 14.4, "unit": "%"}, {"measurement": "Ratio EC50", "setting": "[4]", "result": 28.6}, {"measurement": "Activity", "setting": "[11]", "result": 138.5}, {"measurement": "Activity", "setting": "[12]", "result": 137.9}, {"measurement": "Activity", "setting": "[7]", "result": 131.4}, {"measurement": "Activity", "setting": "[13]", "result": 94.8}, {"measurement": "Activity", "setting": "[14]", "result": 101.2}, {"measurement": "Activity", "setting": "[8]", "result": 100.9}, {"measurement": "Flu intensity", "setting": "[15]", "result": 149.4}, {"measurement": "Flu intensity", "setting": "[16]", "result": 167.8}, {"measurement": "Flu intensity", "setting": "[9]", "result": 204.6}, {"measurement": "Activity", "setting": "[17]", "result": 143.5}, {"measurement": "Activity", "setting": "[18]", "result": 188.2}, {"measurement": "Activity", "setting": "[10]", "result": 235.8}, {"measurement": "inhibition (INH)", "setting": "[19]", "result": "Dose-dependent effect"}]}, {"compound": "C=C1CC[C@H]2[C@@H]([C@@H]3O[C@]4(C[C@H](C)[C@H](OC(=O)/C=C/c5ccccc5)[C@@H]4[C@H]1OC(=O)/C=C/c1ccccc1)C(=O)[C@H]3C)C2(C)C", "values": [{"measurement": "IC50", "setting": "[1]", "result": 64.2, "unit": "µM"}, {"measurement": "IC50", "setting": "[2]", "result": "> 100", "unit": "µM"}, {"measurement": "Activity", "setting": "[3]", "result": 2.1, "unit": "%"}, {"measurement": "Ratio EC50", "setting": "[4]", "result": 3.6}, {"measurement": "EC50", "setting": "[6]", "result": 9.68, "unit": "µM"}]}, {"compound": "C=C1CC[C@H]2[C@@H](/C=C(\\C)C(=O)[C@@]3(O)C[C@H](C)[C@H](OC(=O)c4ccccc4)[C@@H]3[C@H]1OC(=O)c1ccccc1)C2(C)C", "values": [{"measurement": "IC50", "setting": "[1]", "result": 13.2, "unit": "µM"}, {"measurement": "IC50", "setting": "[2]", "result": 63.8, "unit": "µM"}, {"measurement": "Activity", "setting": "[3]", "result": 23.9, "unit": "%"}, {"measurement": "Ratio EC50", "setting": "[4]", "result": 34.4}, {"measurement": "Activity", "setting": "[11]", "result": 146.8}, {"measurement": "Activity", "setting": "[12]", "result": 144.5}, {"measurement": "Activity", "setting": "[7]", "result": 148.1}, {"measurement": "Activity", "setting": "[13]", "result": 102.7}, {"measurement": "Activity", "setting": "[14]", "result": 104.4}, {"measurement": "Activity", "setting": "[8]", "result": 102}, {"measurement": "Flu intensity", "setting": "[15]", "result": 197.5}, {"measurement": "Flu intensity", "setting": "[16]", "result": 204.8}, {"measurement": "Flu intensity", "setting": "[9]", "result": 204.8}, {"measurement": "Activity", "setting": "[17]", "result": 215.4}, {"measurement": "Activity", "setting": "[18]", "result": 215.4}, {"measurement": "Activity", "setting": "[10]", "result": 196.8}]}, {"compound": "C=C1CC[C@H]2[C@@H](/C=C(\\C)C(=O)[C@@]3(O)C[C@H](C)[C@H](O)[C@@H]3[C@H]1OC(=O)Cc1cccc3ccccc13)C2(C)C", "values": [{"measurement": "IC50", "setting": "[1]", "result": 10.5, "unit": "µM"}, {"measurement": "IC50", "setting": "[2]", "result": 33.7, "unit": "µM"}, {"measurement": "Activity", "setting": "[3]", "result": 15.5, "unit": "%"}, {"measurement": "Ratio EC50", "setting": "[4]", "result": 16}, {"measurement": "Activity", "setting": "[11]", "result": 134.9}, {"measurement": "Activity", "setting": "[12]", "result": 148.5}, {"measurement": "Activity", "setting": "[7]", "result": 138.7}, {"measurement": "Activity", "setting": "[13]", "result": 96.3}, {"measurement": "Activity", "setting": "[14]", "result": 102.2}, {"measurement": "Activity", "setting": "[8]", "result": 94.2}, {"measurement": "Flu intensity", "setting": "[15]", "result": 141.1}, {"measurement": "Flu intensity", "setting": "[16]", "result": 168.1}, {"measurement": "Flu intensity", "setting": "[9]", "result": 182.1}, {"measurement": "Activity", "setting": "[17]", "result": 131.1}, {"measurement": "Activity", "setting": "[18]", "result": 196.8}, {"measurement": "Activity", "setting": "[10]", "result": 205.9}]}]}
